# Activity calls are given as the source filed them.
# Assays:
# Mus musculus [1] = experiment: Toxicity in PS mouse allografted with mouse P388 cells assessed as change in body weight at 50 ug/kg relative to control; type: organism-based; settings: in vivo, 0.05 mg/kg
# How it was run: (§1)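 P388 (PS) leukemia in mice, 6 mice per dose group. Weight change is the difference in grams between treated and control animals. Survivors are recorded on toxicity day, normally 4 days after the first injection.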
# P388 [2] = experiment: Antitumor activity against mouse P388 cells allografted in PS mouse assessed as median survival time at 0.8 ug/kg relative to control; type: functional
# How it was run: (§2)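 P388 leukemia (PS) in mice, six mice started per dose group. Read-out is T/C: median survival time of the treated group divided by that of the untreated control group, expressed as a percent. The NIH protocol counts a compound as active when T/C > 125%.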
# Mus musculus [3] = experiment: Toxicity in PS mouse allografted with mouse P388 cells assessed as survival at 1.6 ug/kg after 4 days; type: organism-based; settings: in vivo, 0.0016 mg/kg, 96 h
# How it was run: (§3)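 PS (P388) leukemic mice, six started per dose group. Toxicity scored as survivors on the toxicity day over the number of mice started. The toxicity day is normally 4 days after the first injection.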
# Mus musculus [4] = experiment: Toxicity in PS mouse allografted with mouse P388 cells assessed as survival at 200 ug/kg after 4 days; type: organism-based; settings: in vivo, 0.2 mg/kg, 96 h; how it was run: as §3
# P388 [5] = experiment: Antitumor activity against mouse P388 cells allografted in PS mouse assessed as median survival time at 6.2 ug/kg relative to control; type: functional; how it was run: as §2
# P388 [6] = experiment: Antitumor activity against mouse P388 cells allografted in PS mouse assessed as median survival time at 3.1 ug/kg relative to control; type: functional; how it was run: as §2
# Mus musculus [7] = experiment: Toxicity in PS mouse allografted with mouse P388 cells assessed as survival at 6.2 ug/kg after 4 days; type: organism-based; settings: in vivo, 0.0062 mg/kg, 96 h; how it was run: as §3
# Mus musculus [8] = experiment: Toxicity in PS mouse allografted with mouse P388 cells assessed as change in body weight at 200 ug/kg relative to control; type: organism-based; settings: in vivo, 0.2 mg/kg; how it was run: as §1
# Mus musculus [9] = experiment: Toxicity in PS mouse allografted with mouse P388 cells assessed as change in body weight at 25 ug/kg relative to control; type: organism-based; settings: in vivo, 0.025 mg/kg; how it was run: as §1
# KB = experiment: Cytotoxicity against human KB cells; type: functional; settings: read-out: ED50 (the source's name)
# P388 [10] = experiment: Antitumor activity against mouse P388 cells allografted in PS mouse assessed as median survival time at 25 ug/kg relative to control; type: functional; how it was run: as §2
# Paracentrotus lividus = experiment: Antimitotic activity against sea urchin eggs assessed as drug level causing inhibition of mitosis; type: functional; settings: Egg
# P388 [11] = experiment: Antitumor activity against mouse P388 cells allografted in PS mouse assessed as median survival time at 1.5 ug/kg relative to control; type: functional; how it was run: as §2
# Mus musculus [12] = experiment: Toxicity in PS mouse allografted with mouse P388 cells assessed as change in body weight at 6.2 ug/kg relative to control; type: organism-based; settings: in vivo, 0.0062 mg/kg; how it was run: as §1
# Mus musculus [13] = experiment: Toxicity in PS mouse allografted with mouse P388 cells assessed as survival at 1.5 ug/kg after 4 days; type: organism-based; settings: in vivo, 0.0015 mg/kg, 96 h; how it was run: as §3
# Mus musculus [14] = experiment: Toxicity in PS mouse allografted with mouse P388 cells assessed as survival at 0.8 ug/kg after 4 days; type: organism-based; settings: in vivo, 0.0008 mg/kg, 96 h; how it was run: as §3
# Mus musculus [15] = experiment: Toxicity in PS mouse allografted with mouse P388 cells assessed as change in body weight at 3.1 ug/kg relative to control; type: organism-based; settings: in vivo, 0.0031 mg/kg; how it was run: as §1
# Mus musculus [16] = experiment: Toxicity in PS mouse allografted with mouse P388 cells assessed as survival at 12.5 ug/kg after 4 days; type: organism-based; settings: in vivo, 0.0125 mg/kg, 96 h; how it was run: as §3
# Mus musculus [17] = experiment: Toxicity in PS mouse allografted with mouse P388 cells assessed as change in body weight at 100 ug/kg relative to control; type: organism-based; settings: in vivo, 0.1 mg/kg; how it was run: as §1
# P388 [18] = experiment: Antitumor activity against mouse P388 cells allografted in PS mouse assessed as median survival time at 50 ug/kg relative to control; type: functional; how it was run: as §2
# Mus musculus [19] = experiment: Toxicity in PS mouse allografted with mouse P388 cells assessed as change in body weight at 12.5 ug/kg relative to control; type: organism-based; settings: in vivo, 0.0125 mg/kg; how it was run: as §1
# Tubulin (Homo sapiens) = Tubulin (Homo sapiens) (UniProt P68371+Q9H4B7+P0DPH7+P68366+Q13509+Q71U36+P04350+Q3ZCM7+P07437+P68363+Q9BQE3+Q6PEY2+Q13885+Q9BVA1+Q9BUF5); experiment: Inhibition of brain tubulin polymerization (unknown origin) at 37 degC by spectrophotometry
# Mus musculus [20] = experiment: Toxicity in PS mouse allografted with mouse P388 cells assessed as change in body weight at 0.8 ug/kg relative to control; type: organism-based; settings: in vivo, 0.0008 mg/kg
# How it was run: (§4)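 PS (P388 leukemia) mice, six per dose group. Toxicity read as the difference in grams between the weights of treated and control animals.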
# Mus musculus [21] = experiment: Toxicity in PS mouse allografted with mouse P388 cells assessed as survival at 3.1 ug/kg after 4 days; type: organism-based; settings: in vivo, 0.0031 mg/kg, 96 h; how it was run: as §3
# P388 [22] = experiment: Antitumor activity against mouse P388 cells allografted in PS mouse assessed as median survival time at 12.5 ug/kg relative to control; type: functional; how it was run: as §2
# Mus musculus [23] = experiment: Toxicity in PS mouse allografted with mouse P388 cells assessed as survival at 100 ug/kg after 4 days; type: organism-based; settings: in vivo, 0.1 mg/kg, 96 h; how it was run: as §3
# Mus musculus [24] = experiment: Toxicity in PS mouse allografted with mouse P388 cells assessed as survival at 25 ug/kg after 4 days; type: organism-based; settings: in vivo, 0.025 mg/kg, 96 h; how it was run: as §3
# P388 [25] = experiment: Antitumor activity against mouse P388 cells allografted in PS mouse assessed as median survival time at 100 ug/kg relative to control; type: functional; how it was run: as §2
# Mus musculus [26] = experiment: Toxicity in PS mouse allografted with mouse P388 cells assessed as change in body weight at 1.5 ug/kg relative to control; type: organism-based; settings: in vivo, 0.0015 mg/kg; how it was run: as §4
# Mus musculus [27] = experiment: Toxicity in PS mouse allografted with mouse P388 cells assessed as survival at 50 ug/kg after 4 days; type: organism-based; settings: in vivo, 0.05 mg/kg, 96 h; how it was run: as §3
# P388 [28] = experiment: Antitumor activity against mouse P388 cells allografted in PS mouse assessed as median survival time at 200 ug/kg relative to control; type: functional; how it was run: as §2
# P388 [29] = experiment: Antitumor activity against mouse P388 cells allografted in PS mouse assessed as median survival time at 6.3 ug/kg relative to control; type: functional; how it was run: as §2
# Mus musculus [30] = experiment: Toxicity in PS mouse allografted with mouse P388 cells assessed as change in body weight at 0.4 ug/kg relative to control; type: organism-based; settings: in vivo, 0.0004 mg/kg; how it was run: as §4
# P388 [31] = experiment: Antitumor activity against mouse P388 cells allografted in PS mouse assessed as median survival time at 1.1 ug/kg relative to control; type: functional; how it was run: as §2
# Mus musculus [32] = experiment: Toxicity in PS mouse allografted with mouse P388 cells assessed as survival at 6.3 ug/kg after 4 days; type: organism-based; settings: in vivo, 0.0063 mg/kg, 96 h; how it was run: as §3
# P388 [33] = experiment: Antitumor activity against mouse P388 cells allografted in PS mouse assessed as median survival time at 0.4 ug/kg relative to control; type: functional; how it was run: as §2
# P388 [34] = experiment: Antitumor activity against mouse P388 cells allografted in PS mouse assessed as median survival time at 0.2 ug/kg relative to control; type: functional; how it was run: as §2
# Mus musculus [35] = experiment: Toxicity in PS mouse allografted with mouse P388 cells assessed as change in body weight at 6.3 ug/kg relative to control; type: organism-based; settings: in vivo, 0.0063 mg/kg; how it was run: as §1
# Mus musculus [36] = experiment: Toxicity in PS mouse allografted with mouse P388 cells assessed as change in body weight at 1.1 ug/kg relative to control; type: organism-based; settings: in vivo, 0.0011 mg/kg; how it was run: as §1
# Mus musculus [37] = experiment: Toxicity in PS mouse allografted with mouse P388 cells assessed as survival at 0.4 ug/kg after 4 days; type: organism-based; settings: in vivo, 0.0004 mg/kg, 96 h; how it was run: as §3
# Mus musculus [38] = experiment: Toxicity in PS mouse allografted with mouse P388 cells assessed as change in body weight at 0.2 ug/kg relative to control; type: organism-based; settings: in vivo, 0.0002 mg/kg; how it was run: as §4
# Mus musculus [39] = experiment: Toxicity in PS mouse allografted with mouse P388 cells assessed as survival at 0.2 ug/kg after 4 days; type: organism-based; settings: in vivo, 0.0002 mg/kg, 96 h; how it was run: as §3
# Mus musculus [40] = experiment: Toxicity in PS mouse allografted with mouse P388 cells assessed as survival at 1.1 ug/kg after 4 days; type: organism-based; settings: in vivo, 0.0011 mg/kg, 96 h; how it was run: as §3
Structure (SMILES),Activity (Mus musculus [1]) [g],T/C (P388 [2]) [%],T/C (P388 [6]) [%],Activity (Mus musculus [9]) [g],EC50 (KB) [ng/mL],T/C (P388 [10]) [%],Activity (Paracentrotus lividus),Activity (Mus musculus [14]),Activity (Mus musculus [15]) [g],Activity (Mus musculus [16]),Activity (Mus musculus [17]) [g],T/C (P388 [18]) [%],Activity (Mus musculus [19]) [g],inhibition (Tubulin (Homo sapiens)),Activity (Mus musculus [20]) [g],Activity (Mus musculus [21]),T/C (P388 [22]) [%],Activity (Mus musculus [23]),Activity (Mus musculus [24]),T/C (P388 [25]) [%],also measured
COc1cc2cc(c1Cl)N(C)C(=O)C[C@H](OC(C)=O)[C@]1(C)O[C@H]1[C@H](C)[C@@H]1C[C@@](O)(NC(=O)O1)[C@H](OC)/C=C/C=C(\C)C2,-0.3,110,133,-1.2,0.0018,173,1 ×10⁻⁸ mol/L,Non-toxic,-1,Non-toxic,-0.6,183,0.3,Active,0,Non-toxic,158,Non-toxic,Non-toxic,230,Activity (Mus musculus [3]): Non-toxic; Activity (Mus musculus [4]): Non-toxic; T/C (P388 [5]): 150%; Activity (Mus musculus [7]): Non-toxic; Activity (Mus musculus [8]): -3.7 g; T/C (P388 [11]): 150%; Activity (Mus musculus [12]): 0.5 g; Activity (Mus musculus [13]): Non-toxic; Activity (Mus musculus [26]): -1.1 g; Activity (Mus musculus [27]): Non-toxic; T/C (P388 [28]): 100%
COc1cc2cc(c1Cl)N(C)C(=O)/C=C/[C@]1(C)O[C@H]1[C@H](C)[C@@H]1C[C@@](O)(NC(=O)O1)[C@H](OC)/C=C/C=C(\C)C2,2.6,90,90,1.7,25,<80,1 µM,Non-toxic,0.4,Non-toxic,1,<80,1,Active,2.8,Non-toxic,<80,Non-toxic,Non-toxic,110,T/C (P388 [29]): <80%; Activity (Mus musculus [30]): 2.5 g; T/C (P388 [31]): 90%; Activity (Mus musculus [32]): Non-toxic; T/C (P388 [33]): 90%; T/C (P388 [34]): 90%; Activity (Mus musculus [35]): 0.3 g; Activity (Mus musculus [36]): 2 g; Activity (Mus musculus [37]): Non-toxic; Activity (Mus musculus [38]): 2.1 g; Activity (Mus musculus [39]): Non-toxic; Activity (Mus musculus [40]): Non-toxic; Activity (Mus musculus [27]): Non-toxic

# Source: ChEMBL document CHEMBL3244382, “Structural requirements for antileukemic activity among the naturally occurring and semisynthetic maytansinoids” (J Med Chem, 1978)
